Data: ChEMBL document CHEMBL5149993, “Rational Design of Photochromic Analogues of Tricyclic Drugs” (J Med Chem, 2021)
The source made the active and inactive calls. No cut-off for these calls is given here.

What was measured:
[1] = Displacement of [3H]-QNB from Wistar rat brain membrane mAChR assessed as inhibition constant incubated for 30 mins by radioligand competitive binding assay; type: cell membranes
How it was run: (§1)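 Female Wistar rat cortex membranes (30 μg protein) in tris-HCl with 6 mM MgCl₂, 200 pM [³H]QNB (Kd 40 pM), ligands from 1 or 10 nM to 300 μM; 30 min at 37 °C equilibrium. Filtration through GF/C filters, scintillation counting. Nonspecific binding defined with 2 μM atropine. One-site competitive fits gave IC50 and Ki; n = 4 per isomer, n = 2 for reference.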

[2] = Displacement of [3H]-QNB from Wistar rat brain membrane mAChR incubated for 30 mins by radioligand competitive binding assay; type: cell membranes; how it was run: as §1
[3] = Thermal stability of the compound assessed as half life; type: physicochemical
[4] = target: T1, Muscarinic acetylcholine receptor M1 (Homo sapiens) (UniProt P11229); assay: Antagonist activity at human M1 mAChR receptor expressed in HEK cells assessed as reduction in total cell response at 100 uM by real-time calcium imaging method relative to control; type: functional, cell-based; design: scale not given: the % may be the effect or the level left
T1 sequence (whole entry): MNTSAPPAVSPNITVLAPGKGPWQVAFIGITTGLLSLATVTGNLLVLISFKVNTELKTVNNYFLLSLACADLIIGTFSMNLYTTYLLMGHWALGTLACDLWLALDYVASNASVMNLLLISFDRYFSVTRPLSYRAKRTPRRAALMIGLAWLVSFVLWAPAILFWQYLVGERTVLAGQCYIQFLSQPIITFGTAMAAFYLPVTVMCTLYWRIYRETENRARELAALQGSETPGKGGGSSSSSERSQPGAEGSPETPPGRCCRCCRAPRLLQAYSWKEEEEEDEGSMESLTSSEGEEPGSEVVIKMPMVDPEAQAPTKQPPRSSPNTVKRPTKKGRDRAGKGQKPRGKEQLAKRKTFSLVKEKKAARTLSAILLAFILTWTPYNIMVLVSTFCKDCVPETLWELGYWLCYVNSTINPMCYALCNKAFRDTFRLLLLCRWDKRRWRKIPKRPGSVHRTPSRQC
How it was run: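 tsA201 cells transiently transfected with human M1 (± R-GECO1), used 48–72 h post-transfection. OGB-1 AM loading at 10 μM final, 30 min, 37 °C; HEPES bath pH 7.4 with 2 mM CaCl₂. Test at 100 μM against 0.5 μM ACh; cis formed by 2 min 365 nm pre-illumination or continuous 460 nm light. Responses normalized to 0.5 μM ACh maximum; Wilcoxon signed rank test.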

[5] = target: T2, Muscarinic acetylcholine receptor M1 (Homo sapiens, UniProt P11229); assay: Displacement of [3H]-pirenzepine from human recombinant M1 receptor expressed in CHO cells incubated for 60 mins by topcount scintillation counter method; type: cell-based
T2 sequence (P11229 whole entry): T1 sequence (whole entry)
How it was run: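 Membranes from CHO cells with human M1 (45 μg protein), 2 nM [³H]pirenzepine (Kd 13 nM), 60 min at 22 °C. Nonspecific binding with 1 μM atropine. GF/B filtration, scintillation counting. Tested at 1, 10 and 100 μM after 30 min 365 nm irradiation of DMSO stock; % inhibition, duplicate.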

[6] = system: Cardiac atrium; assay: Anticholinergic activity in isolated CD1 mouse CCh-induced bradycardia atrium assessed as recovery of CCh-indued contraction frequency at 100 uM; type: functional, tissue-based
How it was run: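 Right atria from CD1 male mice, 10–12 weeks, in carbogenated Krebs, pH 7.4, under 0.2 g tension. Isometric recording of spontaneous contractions after 5–10 min equilibration. Bradycardia induced with CCh 10⁻⁶ M; test compound then added and beats/min measured.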

[7] = target: Muscarinic acetylcholine receptor M2 (human) (UniProt P08172); assay: Displacement of [3H]AF-DX384 from human recombinant M2 receptor expressed in CHO cells by topcount scintillation counter method

## CN1CCN(CC(=O)Nc2ccccc2/N=N/c2ccc(N(C)C)cc2)CC1
[1]
  Ki: 5.3 µM
[2]
  IC50: 33 µM

## CN1CCN(CC(=O)Nc2ccccc2/N=N/c2cccnc2)CC1.Cl.Cl
[3]
  half-life: 1.18 h
[1]
  Ki: 6.4 µM
[2]
  IC50: 38 µM

## CN1CCN(CC(=O)Nc2ccccc2/N=N\c2cccnc2)CC1.Cl.Cl
[3]
  half-life: 1.18 h
[1]
  Ki: 7 µM
[2]
  IC50: 42 µM

## CN1CCN(CC(=O)Nc2ccccc2/N=N\c2ccccc2)CC1.Cl.Cl
[3]
  half-life: 3.03 h
[1]
  Ki: 1.5 µM
[2]
  IC50: 9.2 µM
[4]; filed as antagonist
  Activity: 73%
[5]
  IC50: 1.9 µM
[6]
  Activity: Active
[7]
  IC50: 28 µM

## CN1CCN(CC(=O)Nc2ccccc2/N=N/c2ccccc2)CC1.Cl.Cl
[3]
  half-life: 3.03 h
[1]
  Ki: 1.7 µM
[2]
  IC50: 9.9 µM
[4]; filed as antagonist
  Activity: 64%

## CN1CCN(CC(=O)N2c3ccccc3C(=O)Nc3cccnc32)CC1
[6]
  Activity: Active

## CN1CCN(CC(=O)Nc2ccccc2/N=N\c2ccc(N(C)C)cc2)CC1
[1]
  Ki: 5.3 µM
[2]
  IC50: 32 µM
[4]
  Activity: 14%
